# Assay results reported in ChEMBL document CHEMBL1773028, “Pentasaccharide resin glycosides from Ipomoea pes-caprae” (2011).
# Calls of active or inactive are those of the source. No cut-off for these calls is given here.
# Legend:
# [1] = tested on: NCI/ADR-RES; assay: Reversal fold, ratio of IC50 for doxorubicin alone to IC50 for doxorubicin in presence of compound in human MCF7/ADR cells after 48 hrs by MTT assay; assay type: functional
# Summary of the method: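 MCF-7/ADR cells seeded at 4.5 × 10^3 per well. Doxorubicin serially diluted 0.008–25 μg/mL, with or without 5 μg/mL sample; verapamil 5 μg/mL as positive control. MTT after 48 h. Doxorubicin IC50 computed relative to untreated cells (100%). RF = IC50 doxorubicin alone / IC50 with sample. Triplicate.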
# [2] = tested on: NCI/ADR-RES; assay: Cytotoxicity against multidrug-resistance human MCF7/ADR cells after 48 hrs by MTT assay; assay type: functional, cell-based
# Summary of the method: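 MCF-7/ADR cells grown in DMEM with 10% FBS, trypsinized, seeded at 4.5 × 10^4 cells/mL and held 24 h at 37 °C, 5% CO2. Compounds added in DMSO over 400 to 1 μg/mL. MTT read-out after 48 h exposure. Triplicate.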
SMILES,Ratio IC50 [1],Activity [2]
CCCCCCCCCC(=O)O[C@H]1[C@H](O[C@@H]2[C@@H](O)[C@H]3OC(=O)CCCCCCCCC[C@H](CCCCC)O[C@@H]4O[C@H](C)[C@H](O)[C@H](O)[C@H]4O[C@@H]3O[C@H]2C)O[C@@H](C)[C@H](O[C@@H]2O[C@@H](C)[C@H](O)[C@@H](OC(=O)[C@@H](C)CC)[C@H]2O)[C@H]1O[C@@H]1O[C@@H](C)[C@H](O)[C@@H](O)[C@H]1O [PESCAPREIN XXX],2.3,inactive
CCCCCCCCCC(=O)O[C@H]1[C@H](O[C@@H]2[C@H]3OC(=O)CCCCCCCCC[C@H](CCCCC)O[C@@H]4O[C@H](C)[C@H](O)[C@H](O)[C@H]4O[C@H](O[C@H]2C)[C@@H]3O)O[C@@H](C)[C@H](O[C@@H]2O[C@@H](C)[C@H](OC(=O)C(C)C)[C@@H](OC(=O)/C=C/c3ccccc3)[C@H]2O)[C@H]1O[C@@H]1O[C@@H](C)[C@H](O)[C@@H](O)[C@H]1O [PESCAPREIN XXVI],3.7,inactive
CCCCCCCC(=O)O[C@H]1[C@H](O[C@@H]2[C@H]3OC(=O)CCCCCCCCC[C@H](CCCCC)O[C@@H]4O[C@H](C)[C@H](O)[C@H](O)[C@H]4O[C@H](O[C@H]2C)[C@@H]3O)O[C@@H](C)[C@H](O[C@@H]2O[C@@H](C)[C@H](OC(=O)[C@@H](C)CC)[C@@H](OC(=O)/C=C/c3ccccc3)[C@H]2O)[C@H]1O[C@@H]1O[C@@H](C)[C@H](O)[C@@H](O)[C@H]1O [PESCAPREIN XXVIII],2.3,inactive
CCCCCCCCCCCC(=O)O[C@H]1[C@H](O[C@@H]2[C@H]3OC(=O)CCCCCCCCC[C@H](CCCCC)O[C@@H]4O[C@H](C)[C@H](O)[C@H](O)[C@H]4O[C@H](O[C@H]2C)[C@@H]3O)O[C@@H](C)[C@H](O[C@@H]2O[C@@H](C)[C@H](OC(=O)[C@@H](C)CC)[C@@H](O)[C@H]2OC(=O)/C=C/c2ccccc2)[C@H]1O[C@@H]1O[C@@H](C)[C@H](O)[C@@H](O)[C@H]1O [PESCAPREIN XXI],1.5,inactive
CCCCC[C@H]1CCCCCCCCCC(=O)O[C@H]2[C@@H](O)[C@H](O[C@H]3[C@H](O1)O[C@H](C)[C@H](O)[C@@H]3O)O[C@@H](C)[C@@H]2O[C@@H]1O[C@@H](C)[C@H](O[C@@H]2O[C@@H](C)[C@H](OC(=O)[C@@H](C)CC)[C@@H](OC(=O)/C=C/c3ccccc3)[C@H]2O)[C@@H](O[C@@H]2O[C@@H](C)[C@H](O)[C@@H](O)[C@H]2O)[C@H]1OC(=O)[C@@H](C)CC [PESCAPREIN XXVII],1.9,inactive
CCCCCCCCCC(=O)O[C@H]1[C@H](O[C@@H]2[C@H]3OC(=O)CCCCCCCCC[C@H](CCCCC)O[C@@H]4O[C@H](C)[C@H](O)[C@H](O)[C@H]4O[C@H](O[C@H]2C)[C@@H]3O)O[C@@H](C)[C@H](O[C@@H]2O[C@@H](C)[C@H](OC(=O)[C@@H](C)CC)[C@@H](O)[C@H]2OC(=O)/C=C/c2ccccc2)[C@H]1O[C@@H]1O[C@@H](C)[C@H](O)[C@@H](O)[C@H]1O [PESCAPREIN XXIV],1.8,inactive
CCCCCC(=O)O[C@H]1[C@H](O[C@@H]2[C@@H](O)[C@H]3OC(=O)CCCCCCCCC[C@H](CCCCC)O[C@@H]4O[C@H](C)[C@H](O)[C@H](O)[C@H]4O[C@@H]3O[C@H]2C)O[C@@H](C)[C@H](O[C@@H]2O[C@@H](C)[C@H](OC(=O)[C@@H](C)CC)[C@@H](OC(=O)/C=C/c3ccccc3)[C@H]2O)[C@H]1O[C@@H]1O[C@@H](C)[C@H](O)[C@@H](O)[C@H]1O [PESCAPREIN XXIX],3.2,inactive
COc1ccc(CCN(C)CCCC(C#N)(c2ccc(OC)c(OC)c2)C(C)C)cc1OC (centres undefined) [VERAPAMIL],21,
CCCCCCCCCCCC(=O)O[C@H]1[C@H](O[C@@H]2[C@H]3OC(=O)CCCCCCCCC[C@H](CCCCC)O[C@@H]4O[C@H](C)[C@H](O)[C@H](O)[C@H]4O[C@H](O[C@H]2C)[C@@H]3O)O[C@@H](C)[C@H](O[C@@H]2O[C@@H](C)[C@H](OC(=O)C(C)C)[C@@H](OC(=O)/C=C/c3ccccc3)[C@H]2O)[C@H]1O[C@@H]1O[C@@H](C)[C@H](O)[C@@H](O)[C@H]1O [PESCAPREIN XXV],2.1,inactive
CCCCCCCCCC(=O)O[C@H]1[C@H](O[C@@H]2[C@H]3OC(=O)CCCCCCCCC[C@H](CCCCC)O[C@@H]4O[C@H](C)[C@H](O)[C@H](O)[C@H]4O[C@H](O[C@H]2C)[C@@H]3O)O[C@@H](C)[C@H](O[C@@H]2O[C@@H](C)[C@H](OC(=O)[C@@H](C)CC)[C@@H](OC(=O)/C=C/c3ccccc3)[C@H]2O)[C@H]1O[C@@H]1O[C@@H](C)[C@H](O)[C@@H](O)[C@H]1O [PESCAPREIN XXIII],2.9,inactive
